TCR-CD3 inh: inhibitors of human TCR-CD3 interaction, primary screen, biochemical, fluorescence, TAMRA-labeled TCR probe; actives 0.37% (n = 360,000); AID 651800, 2012; inhibition, % at 9.4 µM; T-cell receptor (TCR); in the data active = inhibition above about 19%;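 also: recombinant mutant TCR 2C K166C tagged with TAMRA read by polarization; 0% = receptor in buffer alone and 100% = receptor with positive control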
PAD4 FP inh: human PAD4 inhibitors, primary screen, biochemical, fluorescence polarization, 1536-well format | Protein-arginine deiminase type-4 (Homo sapiens), Q9UM07 | recombinant PAD4, RCA probe fluorescence polarization | actives 0.41% (n = 330,000) | inhibition, % at 6.36 µM;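 active = percent inhibition above a cutoff equal to the mean of all tested compounds plus 3 SD, cut at about 15% in these data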;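 also: 0% = PAD4 with RCA probe and DMSO and 100% = probe without PAD4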
ABHD4 inh: ABHD4 inhibitors, primary screen, biochemical, fluorescence polarization, mouse | inhibition, % at 8.92 µM | actives 0.54% (n = 370,000) | purified mABHD4, FP-Rh probe fluorescence polarization;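 active = inhibition exceeding the mean over every tested compound plus 3 SD, cut at about 30% in these data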;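 also: 0% = plate median of compound wells and 100% = S159A mutant with DMSO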
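Assay system: Wild-type mouse ABHD4 protein | Medium: HEPES pH 7.0 buffer, 150 mM NaCl, 0.01% Pluronic F-127 | Incubation: Enzyme–compound pre-incubation 45 min, then probe 60 min, both 25 °C | Technique: Fluorescence polarization with parallel and perpendicular emission, 525/598 nm | Evaluation: % inhibition of FP-Rh probe binding versus controls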
SIAE inh: human SIAE inhibitors, primary screen, biochemical, fluorescence polarization, FP-Rh probe, 1536-well HTS. Sialate O-acetylesterase (Homo sapiens), Q9HAT2. inhibition, % at 9.66 µM. actives 0.69% (n = 370,000). AID 1053197, 2014. SIAE FP-Rh probe binding;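 active = inhibition above a cutoff: mean of compounds within the control limits plus 3 SD of those, cut at about 17% in these data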;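 also: 0% = plate median of compound wells and 100% = probe without SIAE protein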
Target sequence (Q9HAT2 whole entry, looked up): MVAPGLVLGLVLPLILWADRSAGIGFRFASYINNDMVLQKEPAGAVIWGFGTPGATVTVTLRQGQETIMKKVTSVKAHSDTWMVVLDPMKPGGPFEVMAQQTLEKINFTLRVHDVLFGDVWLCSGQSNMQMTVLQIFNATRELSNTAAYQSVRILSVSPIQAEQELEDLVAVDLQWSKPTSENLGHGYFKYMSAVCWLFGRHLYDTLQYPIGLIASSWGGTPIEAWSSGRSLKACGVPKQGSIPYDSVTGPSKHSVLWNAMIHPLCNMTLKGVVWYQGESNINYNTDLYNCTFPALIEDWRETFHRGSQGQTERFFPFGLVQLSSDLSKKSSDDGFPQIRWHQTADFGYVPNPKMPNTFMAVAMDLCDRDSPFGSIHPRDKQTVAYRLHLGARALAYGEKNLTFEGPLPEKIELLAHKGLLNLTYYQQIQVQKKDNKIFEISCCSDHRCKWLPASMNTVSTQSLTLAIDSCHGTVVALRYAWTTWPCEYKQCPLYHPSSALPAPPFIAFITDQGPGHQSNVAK
HTRA1 inhibitor: HTRA1 serine protease inhibitors, primary screen, biochemical, fluorescence polarization, HTS | recombinant HTRA1, FP-rhodamine activity-based probe | actives 0.5% (n = 340,000) | AID 504803, 2011 | inhibition, % at 5.96 µM | Q92743; in the data active = inhibition above about 36%;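 also: 0% = enzyme with DMSO and 100% = wells lacking enzyme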
TDP2 absorb: human TDP2 enzyme inhibitors, primary screen, biochemical, epi absorbance, recombinant enzyme | Tyrosyl-DNA phosphodiesterase 2 (Homo sapiens), O95551 | T5PNP hydrolysis, p-nitrophenol absorbance 415 nm | inhibition, % at 12.8 µM | actives 0.34% (n = 370,000);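 active = inhibition above the mean of all tested compounds plus 3 SD, set per campaign, cut at about 25% in these data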;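 also: 0% = DMSO with enzyme and 100% = buffer with substrate but no TDP2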
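Evaluation: % inhibition relative to enzyme-containing and enzyme-free wells. Material: recombinant human TDP2. Benchmarks: enzyme-free and DMSO wells. Timing: enzyme reaction with compound for 2 h at 37 °C. Compound dosing: 12.8 µM only. Measured by: p-Nitrophenol epi absorbance. Reagent: T5PNP substrate at 5 mM, a TopII-DNA adduct mimic. Replication: single well per compound.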
TDP2 inh conf: human TDP2 enzyme inhibitors, retest, confirmation, biochemical, epi absorbance, recombinant enzyme; shares compounds with TDP2 absorb; absorbance read-out; inhibition, % at 12.8 µM; actives 22% (n = 1,100); AID 743263, 2014; in the data active = inhibition above about 25%;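 also: 0% = vehicle with enzyme and 100% = no enzyme buffer only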
The depositor's hits bear a star; . = no result shown. Most compounds without a hit are left out; they make up all but 2% or so of the library.

SMILES | TCR-CD3 inh | PAD4 FP inh | ABHD4 inh | SIAE inh | HTRA1 inhibitor | TDP2 absorb | TDP2 inh conf
O=C(Cn1ncc2c1-c1ccccc1OC2)N1CCN(Cc2ccccc2)CC1 | 0 | -6 | 2 | 1 | 6 | 29* | 10
Nc1cccc2nsnc12 | 10 | -11 | 2 | 7 | 5 | 60* | 5
COc1ccc(OC)c(NC(=O)C2(C)CCN2CCc2ccccc2)c1 (centres undefined) | -2 | . | 6 | 10 | . | 6 | .
CC(=O)c1ccc(N2CCN(S(=O)(=O)c3c(C(=O)N4CCCC4)c(C)n(C)c3C)CC2)cc1 | -8 | 4 | 7 | -5 | 5 | 3 | .
CCCc1cnc(N2CCN(C(=O)c3ccc(OC)cc3)CC2)nc1 | . | 0 | . | . | 0 | . | .
CC(C)N1CC=C2C(C#N)=C(N)C(C#N)(C#N)C(c3ccccc3)C2C1 (centres undefined) | 9 | 6 | 9 | 8 | -1 | -3 | .
COC(=O)CCC(=O)OC1(C)C(=O)C=C2C=C(C3CC3)N(CCCCO)C=C2C1=O (centres undefined) | 3 | 2 | 8 | 2 | 3 | 31* | 13
Cc1ccc(S(=O)(=O)NC(=O)C2(C)CCN2C(=O)C2CCCCC2)cc1 (centres undefined) | 6 | . | 0 | 6 | . | 9 | .
COCCCNC(=O)c1cc2cc(Br)ccc2oc1=O | 0 | 2 | 3 | 4 | -3 | 5 | .
Oc1ccc(/C=N/Nc2ccc(C(F)(F)F)cn2)cc1 | -13 | -3 | -7 | 6 | 5 | -17 | .
CCN1CCN(CC(O)COC(c2ccccc2)c2ccccc2C)CC1 (centres undefined) | -9 | -6 | 21 | 4 | -8 | 27* | 19
COc1ccc(NC(=O)CN(C)C(=O)Cc2n[nH]c(=O)c3ccccc23)cc1 | -3 | 0 | 3 | -1 | 5 | -1 | .
CCC(C)N1CC(C(=O)NC2CCCCC2)CC1=O (centres undefined) | 2 | 0 | -4 | -2 | 1 | 25* | -5
CC(C)C[C@H]1COc2cc(Br)ccc2S(=O)(=O)N1Cc1cn(Cc2ccco2)nn1 | . | . | 7 | 0 | . | 6 | .
CCOC(=O)C1CCN(S(=O)(=O)c2cc(C(=O)N3CCCCC3)ccc2OC)CC1 | 6 | 3 | 0 | -9 | -2 | 25* | -1
Fc1cccc2sc(Nc3nc4cc5c(cc4s3)OCO5)nc12 | -4 | -2 | 9 | 13 | -2 | 6 | .
Cc1ccc(C(C)C)c(OCC(=O)N/N=C2\CC(=O)CC(C)(C)C2)c1 | -5 | -2 | -1 | 3 | -6 | -6 | .
O=C1C(=O)c2cccnc2-c2ncccc21 | 5 | . | 1 | -4 | . | 104* | 89*
Cc1ccc(OCCC(=O)OCC(=O)Nc2ccc(C)cc2Cl)cc1 | -5 | 0 | -19 | -7 | -1 | -1 | .
COc1cccc(N(CC(=O)NC2CCCCC2)C(=O)CCC(=O)Nc2nccs2)c1 | -5 | -2 | 2 | 13 | -11 | 29* | 4
Cn1c(=O)[nH]c(=O)c2c1nc(N1CCNCC1)n2Cc1ccccc1 | -2 | 0 | 3 | -1 | 0 | 26* | 5
Cc1cn([C@H]2C[C@H](O)[C@@H](/C=C/C(=O)NCCc3ccc4ccccc4c3)O2)c(=O)[nH]c1=O | 2 | . | -4 | 2 | . | 2 | .
CC1(c2nnc(-c3ccncc3)o2)CC(c2ccc(F)cc2)=NO1 (centres undefined) | 7 | 2 | 4 | -7 | 9 | 1 | .
O=C(CSc1ccc(Cl)cc1)Nc1ccccc1 | -1 | . | -21 | -3 | -4 | -7 | .
O=C1C(Cl)=C(NCCN2CCOCC2)C(=O)c2ccccc21 | 0 | -15 | 1 | 9 | 6 | 31* | 9
SMILES | TCR-CD3 inh | PAD4 FP inh | ABHD4 inh | SIAE inh | HTRA1 inhibitor | TDP2 absorb | TDP2 inh conf
Cc1nn(CCC#N)c(N)c1C1(O)C(=O)Nc2c(Cl)cc(Cl)cc21 (centres undefined) | -4 | -2 | 5 | 2 | 2 | 26* | 4
COc1ccc(Cc2nnc(SCC(=O)NC(C)c3ccccc3)o2)cc1 (centres undefined) | -3 | -1 | -1 | 6 | 0 | 72* | -6
COc1ccc(N(C(C)C(=O)Nc2ccc(S(=O)(=O)N3CCCCC3)cc2)S(C)(=O)=O)cc1 (centres undefined) | 1 | -2 | -4 | 3 | -16 | 5 | .
Cc1ccccc1NC(=O)OC1CCC12CCC(c1ccccc1)CC2 (centres undefined) | . | . | -9 | -5 | . | -5 | .
Cc1ccc(CNC(=O)CN(C(=O)C2(C)CC(=O)N=C3C=CC=CN32)c2cc(C)ccc2C)cc1 (centres undefined) | 0 | -2 | 1 | 10 | 3 | 26* | 6
Nc1ccc(N2CCCCC2)c2nonc12 | 5 | 69* | 14 | 6 | 12 | 82* | 89*
COc1ccc(CCN(C)C(=O)C2CCCN(C3CCN(Cc4ccccc4)CC3)C2)cc1OC (centres undefined) | 8 | -4 | 19 | 8 | 3 | 32* | 9
CCN1CCN(C2=C(NS(=O)(=O)c3ccccc3)C(=O)c3ccccc3C2=O)CC1 | 3 | -12 | 7 | 11 | 4 | 28* | 16
COc1ccc2c(c1)Cc1sc(NC(=O)c3ccco3)nc1-2 | -2 | -7 | 5 | -5 | -12 | 64* | 10
COc1ccc(OC)c(S(=O)(=O)N2CCN(CC(O)CN3CCOCC3)CC2)c1 (centres undefined) | -1 | -5 | 1 | -1 | 1 | -8 | .
O=c1cc(-c2ccccc2)[nH]n1-c1ccccc1 | 4 | . | 13 | 11 | 1 | 76* | -3
CSc1ccc(/C=N\Nc2nncn2N)cc1 | -4 | 42* | 6 | -3 | -1 | 64* | 6
Cc1c(NC(=O)C(C)OC(=O)c2ccc([N+](=O)[O-])s2)c(=O)n(-c2ccccc2)n1C (centres undefined) | -2 | -10 | 8 | 2 | 27 | 44* | 32*
CCOC(=O)C1CCCN(C(=O)c2cc3c(=O)n(C)c4ccccc4c3n2C)C1 (centres undefined) | 6 | -4 | -1 | 0 | 4 | 41* | 12
CCCCCNC(=O)C(C1CC1)n1c(=O)c(-c2ccco2)nc2ccccc21 (centres undefined) | -1 | . | 6 | 4 | . | 54* | -6
Cc1ccc(NC(=O)CSCc2cc(=O)n3ccsc3n2)c(C)c1 | 1 | -3 | 0 | 2 | 2 | 33* | 6
